Broadly, the IC50 is the concentration that inhibits the measured activity by half. Broadly, the EC50 is the concentration that produces a half-maximal response.

Structures are written as SMILES.

T2 sequence (Q8NER1 whole entry): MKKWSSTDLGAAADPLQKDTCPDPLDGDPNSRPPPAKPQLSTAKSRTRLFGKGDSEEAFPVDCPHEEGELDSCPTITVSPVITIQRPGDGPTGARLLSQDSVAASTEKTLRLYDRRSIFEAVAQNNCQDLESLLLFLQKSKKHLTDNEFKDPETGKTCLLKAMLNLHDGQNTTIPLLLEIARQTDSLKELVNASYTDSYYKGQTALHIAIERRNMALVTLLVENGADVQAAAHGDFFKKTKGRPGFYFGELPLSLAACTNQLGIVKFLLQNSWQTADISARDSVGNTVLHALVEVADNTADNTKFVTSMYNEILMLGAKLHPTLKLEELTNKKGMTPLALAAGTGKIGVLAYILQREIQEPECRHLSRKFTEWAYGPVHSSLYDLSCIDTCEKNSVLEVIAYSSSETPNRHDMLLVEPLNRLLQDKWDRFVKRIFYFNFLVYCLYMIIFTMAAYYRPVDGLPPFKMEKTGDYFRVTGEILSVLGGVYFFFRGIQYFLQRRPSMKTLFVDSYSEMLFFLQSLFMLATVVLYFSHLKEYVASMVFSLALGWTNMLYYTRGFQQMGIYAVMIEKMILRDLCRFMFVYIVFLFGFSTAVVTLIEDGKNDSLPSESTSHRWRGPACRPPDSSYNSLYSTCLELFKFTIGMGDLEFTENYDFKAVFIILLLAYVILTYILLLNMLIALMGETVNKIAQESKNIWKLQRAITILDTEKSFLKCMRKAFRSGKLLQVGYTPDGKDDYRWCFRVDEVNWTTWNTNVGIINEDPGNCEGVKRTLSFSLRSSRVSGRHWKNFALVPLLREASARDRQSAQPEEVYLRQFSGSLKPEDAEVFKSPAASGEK
T1 sequence (Q8R455 whole entry): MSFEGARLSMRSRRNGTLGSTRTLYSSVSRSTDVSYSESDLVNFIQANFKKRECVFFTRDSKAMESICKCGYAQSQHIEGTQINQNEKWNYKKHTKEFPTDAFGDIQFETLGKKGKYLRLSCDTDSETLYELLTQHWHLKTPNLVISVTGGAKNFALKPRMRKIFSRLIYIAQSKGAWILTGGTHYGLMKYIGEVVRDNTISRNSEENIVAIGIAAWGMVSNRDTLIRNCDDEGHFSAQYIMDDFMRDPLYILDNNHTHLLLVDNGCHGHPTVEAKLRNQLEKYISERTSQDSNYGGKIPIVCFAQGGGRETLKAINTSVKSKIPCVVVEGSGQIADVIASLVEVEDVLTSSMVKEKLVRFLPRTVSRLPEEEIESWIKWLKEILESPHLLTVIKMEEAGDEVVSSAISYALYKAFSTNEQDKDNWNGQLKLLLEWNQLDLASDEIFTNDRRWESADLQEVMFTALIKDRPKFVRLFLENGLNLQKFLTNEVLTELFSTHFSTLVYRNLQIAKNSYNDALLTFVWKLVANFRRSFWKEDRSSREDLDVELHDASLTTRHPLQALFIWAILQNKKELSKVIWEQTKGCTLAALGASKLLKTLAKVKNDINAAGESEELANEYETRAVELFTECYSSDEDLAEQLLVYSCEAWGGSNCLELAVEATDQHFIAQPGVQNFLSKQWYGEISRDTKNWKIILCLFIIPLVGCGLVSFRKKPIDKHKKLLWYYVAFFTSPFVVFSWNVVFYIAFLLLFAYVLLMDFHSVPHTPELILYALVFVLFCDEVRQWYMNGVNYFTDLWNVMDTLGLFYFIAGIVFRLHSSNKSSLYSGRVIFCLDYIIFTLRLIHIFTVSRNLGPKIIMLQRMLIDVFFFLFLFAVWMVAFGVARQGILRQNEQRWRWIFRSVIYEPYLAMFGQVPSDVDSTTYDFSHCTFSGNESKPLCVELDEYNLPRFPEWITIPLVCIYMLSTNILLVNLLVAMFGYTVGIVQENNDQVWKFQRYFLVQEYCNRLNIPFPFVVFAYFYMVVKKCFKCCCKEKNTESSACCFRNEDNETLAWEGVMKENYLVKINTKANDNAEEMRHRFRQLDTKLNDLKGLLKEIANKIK
Chain of Transient receptor potential cation channel subfamily A member 1 (Q6RI86 whole entry): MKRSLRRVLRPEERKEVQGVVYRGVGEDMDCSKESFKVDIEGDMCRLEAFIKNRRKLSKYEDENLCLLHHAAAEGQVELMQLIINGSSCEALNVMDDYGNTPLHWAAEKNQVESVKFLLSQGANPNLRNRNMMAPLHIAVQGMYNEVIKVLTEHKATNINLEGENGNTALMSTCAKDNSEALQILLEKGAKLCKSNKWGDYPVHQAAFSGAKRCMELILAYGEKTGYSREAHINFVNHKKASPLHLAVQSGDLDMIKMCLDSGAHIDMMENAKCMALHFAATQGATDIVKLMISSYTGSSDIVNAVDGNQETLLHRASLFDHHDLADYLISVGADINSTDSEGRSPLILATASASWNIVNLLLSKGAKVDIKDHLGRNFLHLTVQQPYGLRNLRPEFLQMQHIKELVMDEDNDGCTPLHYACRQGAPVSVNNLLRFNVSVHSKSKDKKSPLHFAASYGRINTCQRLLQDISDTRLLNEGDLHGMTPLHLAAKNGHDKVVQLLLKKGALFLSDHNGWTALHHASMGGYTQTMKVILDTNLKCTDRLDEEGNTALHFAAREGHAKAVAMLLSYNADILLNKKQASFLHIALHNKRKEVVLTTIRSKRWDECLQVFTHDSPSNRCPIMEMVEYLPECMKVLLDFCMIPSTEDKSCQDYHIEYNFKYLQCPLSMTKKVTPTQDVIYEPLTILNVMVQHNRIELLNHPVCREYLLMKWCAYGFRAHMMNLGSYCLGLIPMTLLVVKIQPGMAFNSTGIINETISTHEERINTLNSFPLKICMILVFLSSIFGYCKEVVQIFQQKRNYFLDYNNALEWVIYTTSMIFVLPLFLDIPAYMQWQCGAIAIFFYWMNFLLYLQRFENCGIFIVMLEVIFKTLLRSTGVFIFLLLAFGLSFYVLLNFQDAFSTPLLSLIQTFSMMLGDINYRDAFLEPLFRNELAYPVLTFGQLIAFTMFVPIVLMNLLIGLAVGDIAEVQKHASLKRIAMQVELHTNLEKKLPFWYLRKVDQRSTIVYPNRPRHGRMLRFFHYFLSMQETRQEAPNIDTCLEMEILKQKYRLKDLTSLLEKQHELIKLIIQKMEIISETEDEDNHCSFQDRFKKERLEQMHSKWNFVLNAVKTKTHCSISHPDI

One experiment deals with T1, Transient receptor potential cation channel subfamily M member 8 (Rattus norvegicus, UniProt Q8R455). The experiment is described as follows: Antagonist activity at rat TRMP8 receptor expressed in HEK293 cells assessed as icilin-induced calcium elevation. It counts as functional, cell-based. An outline of the steps:
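HEK-293 cells stably expressing rat TRPM8 received compound 5 min before icilin (0.25 µM). Inhibition of the intracellular Ca2+ elevation was measured. IC50 given as mean ± SEM of N = 3.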
Consider `CC(C)[C@@H]1CC[C@@H](C)C[C@H]1NC(=O)NCCc1c[nH]c2ccc(O)cc12`, for which the concentration for half-maximal inhibition (IC50) was determined as 31 µM.

Take `CC(C)[C@@H]1CC[C@@H](C)C[C@H]1NC(=O)Oc1cccc(C(F)(F)F)c1`: the concentration for half-maximal inhibition (IC50) is 0.6 µM.

For the compound `CC(C)[C@@H]1CC[C@@H](C)C[C@H]1NC(=O)CCCCCCc1ccccc1`, the half-maximal inhibitory concentration (IC50) turned out to be 0.4 µM.

As for `CC(C)[C@@H]1CC[C@@H](C)C[C@H]1NC(=O)c1cccc(Cl)c1`, the concentration for half-maximal inhibition (IC50) was found to be 2.1 µM.

In the case of `COc1cc(CNC(=O)N[C@@H]2C[C@H](C)CC[C@H]2C(C)C)ccc1O`, the IC50 amounted to 19.8 µM.

On to `CC(C)[C@@H]1CC[C@@H](C)C[C@H]1NC(=O)Oc1ccc(Cl)cc1`, for which the half-inhibitory concentration (IC50) worked out at 4.1 µM.

Take `COc1ccc(OC(=O)N[C@@H]2C[C@H](C)CC[C@H]2C(C)C)cc1`: the IC50 was determined as 2.6 µM.

`Cc1ccc(C(=O)N[C@@H]2C[C@H](C)CC[C@H]2C(C)C)cc1`: the IC50 was 2.5 µM.

Consider `CC(C)[C@@H]1CC[C@@H](C)C[C@H]1NC(=O)Oc1cccc(Cl)c1`, for which the half-inhibitory concentration (IC50) worked out at 0.5 µM.

In the case of `Cc1ccc(OC(=O)N[C@@H]2C[C@H](C)CC[C@H]2C(C)C)cc1`, the IC50 was 0.7 µM.

Turning to `CC(C)[C@@H]1CC[C@@H](C)C[C@H]1NC(=O)NC12CC3CC(CC(C3)C1)C2`, the IC50 was above 100 µM.

The next experiment addresses T1, Transient receptor potential cation channel subfamily M member 8. Briefly: Antagonist activity at rat TRMP8 receptor expressed in HEK293 cells assessed as menthol-induced calcium elevation. The class given is functional, cell-based. An outline of the steps: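 Rat TRPM8-transfected HEK-293 cells were pretreated with compound for 5 min, then challenged with menthol (20 µM). Block of the Ca2+ rise gave IC50 (means ± SEM, N = 3).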
As to `CC(C)[C@@H]1CC[C@@H](C)C[C@H]1NC(=O)NCCc1c[nH]c2ccc(O)cc12`, the IC50 stood at 15.8 µM.

For `CC(C)[C@@H]1CC[C@@H](C)C[C@H]1NC(=O)Oc1cccc(C(F)(F)F)c1`, the concentration for half-maximal inhibition (IC50) came out at 0.3 µM.

On to `CC(C)[C@@H]1CC[C@@H](C)C[C@H]1NC(=O)CCCCCCc1ccccc1`, for which the half-inhibitory concentration (IC50) was 0.4 µM.

On to `CC(C)[C@@H]1CC[C@@H](C)C[C@H]1NC(=O)c1cccc(Cl)c1`, for which the 50% inhibitory concentration (IC50) was determined as 2.8 µM.

For `COc1cc(CNC(=O)N[C@@H]2C[C@H](C)CC[C@H]2C(C)C)ccc1O`, the IC50 is 30.5 µM.

Take `CC(C)[C@@H]1CC[C@@H](C)C[C@H]1NC(=O)Oc1ccc(Cl)cc1`: the half-maximal inhibitory concentration (IC50) amounted to 0.8 µM.

Turning to `COc1ccc(OC(=O)N[C@@H]2C[C@H](C)CC[C@H]2C(C)C)cc1`, the half-maximal inhibitory concentration (IC50) is 2.2 µM.

In the case of `Cc1ccc(C(=O)N[C@@H]2C[C@H](C)CC[C@H]2C(C)C)cc1`, the 50% inhibitory concentration (IC50) is 2.2 µM.

Consider `CC(C)[C@@H]1CC[C@@H](C)C[C@H]1NC(=O)Oc1cccc(Cl)c1`, for which the half-inhibitory concentration (IC50) worked out at 1.5 µM.

As to `Cc1ccc(OC(=O)N[C@@H]2C[C@H](C)CC[C@H]2C(C)C)cc1`, the IC50 is 1.1 µM.

Regarding `CC(C)[C@@H]1CC[C@@H](C)C[C@H]1NC(=O)NC12CC3CC(CC(C3)C1)C2`, the IC50 is above 100 µM.

The target in a further experiment is T2, Transient receptor potential cation channel subfamily V member 1 (Homo sapiens, UniProt Q8NER1). Briefly: Agonist activity at human TRPV1 receptor expressed in HEK293 cells assessed as intracellular calcium stimulation. The class given is functional, cell-based. An outline of the steps:
(§1)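 Stably transfected HEK-293 lines (human TRPV1 or rat TRPA1) exposed to compound; rise in intracellular Ca2+ recorded. Non-transfected HEK-293 cells served as control. EC50 reported as mean ± SEM, N = 3.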
A general note: A change in cytosolic calcium serves as a functional read-out for many receptors and channels.
With `CC(C)[C@@H]1CC[C@@H](C)C[C@H]1NC(=O)NCCc1c[nH]c2ccc(O)cc12`, the concentration for a half-maximal effect (EC50) worked out at 52.2 µM.

Consider `CC(C)[C@@H]1CC[C@@H](C)C[C@H]1NC(=O)c1cccc(Cl)c1`, for which the EC50 is 7.6 µM.

Take `COc1cc(CNC(=O)N[C@@H]2C[C@H](C)CC[C@H]2C(C)C)ccc1O`: the EC50 was determined as 0.23 µM.

Regarding `CC(C)[C@@H]1CC[C@@H](C)C[C@H]1NC(=O)Oc1ccc(Cl)cc1`, the EC50 stood at 42.8 µM.

`COc1ccc(OC(=O)N[C@@H]2C[C@H](C)CC[C@H]2C(C)C)cc1`: the EC50 was 53.8 µM.

As for `CC(C)[C@@H]1CC[C@@H](C)C[C@H]1NC(=O)Oc1cccc(Cl)c1`, the 50% effective concentration (EC50) is 19.2 µM.

`CC(C)[C@@H]1CC[C@@H](C)C[C@H]1NC(=O)NC12CC3CC(CC(C3)C1)C2`: the concentration for a half-maximal effect (EC50) is 1 µM.

In the next experiment the target is T2, Transient receptor potential cation channel subfamily V member 1. Briefly: Agonist activity at human TRPV1 receptor expressed in HEK293 cells assessed as intracellular calcium stimulation relative to inomycin. The class given is functional, cell-based. An outline of the steps: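 Ca2+ elevation in HEK-293 cells stably expressing human TRPV1, expressed as percent of the ionomycin ([…]) response. Not measurable if below 10%. Mean ± SEM, N = 3.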
Regarding `CC(C)[C@@H]1CC[C@@H](C)C[C@H]1NC(=O)NCCc1c[nH]c2ccc(O)cc12`, the Efficacy came out at 12.7%.

For the compound `CC(C)[C@@H]1CC[C@@H](C)C[C@H]1NC(=O)Oc1cccc(C(F)(F)F)c1`, the Efficacy was 7.4%.

Regarding `CC(C)[C@@H]1CC[C@@H](C)C[C@H]1NC(=O)CCCCCCc1ccccc1`, the Efficacy stood at 8%.

`CC(C)[C@@H]1CC[C@@H](C)C[C@H]1NC(=O)c1cccc(Cl)c1`: the Efficacy stood at 41.9%.

Regarding `COc1cc(CNC(=O)N[C@@H]2C[C@H](C)CC[C@H]2C(C)C)ccc1O`, the Efficacy was determined as 63.2%.

Turning to `CC(C)[C@@H]1CC[C@@H](C)C[C@H]1NC(=O)Oc1ccc(Cl)cc1`, the Efficacy came to 15.1%.

As to `COc1ccc(OC(=O)N[C@@H]2C[C@H](C)CC[C@H]2C(C)C)cc1`, the Efficacy was 46.6%.

On to `Cc1ccc(C(=O)N[C@@H]2C[C@H](C)CC[C@H]2C(C)C)cc1`, for which the Efficacy worked out at 5.4%.

Turning to `CC(C)[C@@H]1CC[C@@H](C)C[C@H]1NC(=O)Oc1cccc(Cl)c1`, the Efficacy stood at 22.6%.

As for `Cc1ccc(OC(=O)N[C@@H]2C[C@H](C)CC[C@H]2C(C)C)cc1`, the Efficacy came out at 3.4%.

Take `CC(C)[C@@H]1CC[C@@H](C)C[C@H]1NC(=O)NC12CC3CC(CC(C3)C1)C2`: the Efficacy came to 24.4%.

The target of another experiment is Transient receptor potential cation channel subfamily A member 1 (Rattus norvegicus, UniProt Q6RI86). The experiment is described as follows: Agonist activity at rat TRPA1 receptor expressed in HEK293 cells assessed as intracellular calcium stimulation. The class given is functional, cell-based. A digest of the protocol:
as §1
For `CC(C)[C@@H]1CC[C@@H](C)C[C@H]1NC(=O)Oc1cccc(C(F)(F)F)c1`, the concentration for a half-maximal effect (EC50) turned out to be 13.8 µM.

On to `CC(C)[C@@H]1CC[C@@H](C)C[C@H]1NC(=O)CCCCCCc1ccccc1`, for which the concentration giving a half-maximal response (EC50) came to 0.4 µM.

Take `CC(C)[C@@H]1CC[C@@H](C)C[C@H]1NC(=O)Oc1ccc(Cl)cc1`: the EC50 is 7.1 µM.

For the compound `COc1ccc(OC(=O)N[C@@H]2C[C@H](C)CC[C@H]2C(C)C)cc1`, the 50% effective concentration (EC50) was found to be 3.2 µM.

In the case of `CC(C)[C@@H]1CC[C@@H](C)C[C@H]1NC(=O)Oc1cccc(Cl)c1`, the EC50 worked out at 30 µM.

Regarding `Cc1ccc(OC(=O)N[C@@H]2C[C@H](C)CC[C@H]2C(C)C)cc1`, the EC50 is 0.7 µM.

Consider `CC(C)[C@@H]1CC[C@@H](C)C[C@H]1NC(=O)NC12CC3CC(CC(C3)C1)C2`, for which the EC50 was determined as 11.2 µM.

For the next experiment, the target named is Transient receptor potential cation channel subfamily A member 1 (Rattus norvegicus) (UniProt Q6RI86). The experiment is described as follows: Agonist activity at rat TRPA1 receptor expressed in HEK293 cells assessed as intracellular calcium stimulation relative to isothiocyanate. The class given is functional, cell-based. A digest of the protocol: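 Intracellular Ca2+ rise in HEK-293 cells stably transfected with rat TRPA1, given as percent of the response to allyl isothiocyanate (100 µM). Efficacy under 10% scored not measurable. N = 3, mean ± SEM.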
Chain of Transient receptor potential cation channel subfamily A member 1 (Rattus norvegicus) (Q6RI86 whole entry): as above
In the case of `CC(C)[C@@H]1CC[C@@H](C)C[C@H]1NC(=O)NCCc1c[nH]c2ccc(O)cc12`, the Efficacy was below 10%.

For the compound `CC(C)[C@@H]1CC[C@@H](C)C[C@H]1NC(=O)Oc1cccc(C(F)(F)F)c1`, the Efficacy was 220%.

On to `CC(C)[C@@H]1CC[C@@H](C)C[C@H]1NC(=O)CCCCCCc1ccccc1`, for which the Efficacy was found to be 42.8%.

As to `CC(C)[C@@H]1CC[C@@H](C)C[C@H]1NC(=O)c1cccc(Cl)c1`, the Efficacy is below 10%.

Take `COc1cc(CNC(=O)N[C@@H]2C[C@H](C)CC[C@H]2C(C)C)ccc1O`: the Efficacy was below 10%.

For the compound `CC(C)[C@@H]1CC[C@@H](C)C[C@H]1NC(=O)Oc1ccc(Cl)cc1`, the Efficacy is 181%.

On to `COc1ccc(OC(=O)N[C@@H]2C[C@H](C)CC[C@H]2C(C)C)cc1`, for which the Efficacy is 135%.

Consider `Cc1ccc(C(=O)N[C@@H]2C[C@H](C)CC[C@H]2C(C)C)cc1`, for which the Efficacy was below 10%.

`CC(C)[C@@H]1CC[C@@H](C)C[C@H]1NC(=O)Oc1cccc(Cl)c1`: the Efficacy is 309%.

`Cc1ccc(OC(=O)N[C@@H]2C[C@H](C)CC[C@H]2C(C)C)cc1`: the Efficacy was found to be 73.9%.

Take `CC(C)[C@@H]1CC[C@@H](C)C[C@H]1NC(=O)NC12CC3CC(CC(C3)C1)C2`: the Efficacy was determined as 159%.

The values are drawn from ChEMBL document CHEMBL1158538, “(-)-Menthylamine derivatives as potent and selective antagonists of transient receptor potential melastatin type-8 (TRPM8) channels” (Bioorg Med Chem Lett, 2010).
